Screens deposited in PubChem BioAssay by several laboratories.
MEKK3 PB1 HTS – modulators of MEKK3-MEK5 PB1 binding, primary screen, biochemical, wildtype MEKK3, multiplex bead flow cytometry, Alexa488-MEK5. hit rate 1.4% among 290,000. Mitogen-activated protein kinase kinase kinase 3 (Homo sapiens), Q99759. AID 1529, 2009. binding response (% of control), % at 10 µM. bead-based flow cytometry, Alexa488-MEK5 binding to MEKK3; actives lie on both sides; 0 = blocked by unlabeled MEK5, 100 = vehicle;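 active means binding response more than 3 SD above or below the average of its plate-row segment, actives on both sides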;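 further: Alexa488 bead fluorescence after subtracting the streptavidin-only scavenger bead signal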
B2AR ag – beta2AR agonists driving receptor internalization, primary screen, cell-based, FAP fluorogen, flow cytometry; hit rate 0.43% among 340,000; response, % (concentration not given with the values); Am2.2-beta2AR cells; AID 504454, 2011;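 active means response above a set limit, near 3 SD of response in nonfluorescent compounds, cut at about 42% in these data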
MEKK2wt PB1 HTS – modulators of MEK5 binding to wildtype MEKK2, primary screen, biochemical, multiplex bead flow cytometry, Alexa488-MEK5. Mitogen-activated protein kinase kinase kinase 2 (Homo sapiens), Q9Y2U5. Alexa488-MEK5 binding to MEKK2 WT; actives lie on both sides. binding response (% of control), % at 10 µM. hit rate 1.1% among 290,000. AID 1531, 2009; in the data active means binding response below about 67% or above about 130%
MEKK2mut PB1 HTS – MEK5 binding signal on mutant MEKK2 PB1, primary screen, biochemical, multiplex bead flow cytometry, Alexa488-MEK5 | Alexa488-MEK5 binding to MEKK2 mutant | percent response, % at 10 µM | hit rate 0.35% among 290,000; in the data active means percent response above about 24%, passing the limit was not always enough
ATG4B inh – ATG4B protease inhibitors, primary screen, biochemical, fluorescence, uHTS; ATG4B cleavage of LC3-PLA2, NBD-HPC fluorescence, 1 h; Cysteine protease ATG4B (Homo sapiens), Q9Y4P1; inhibition, % at 8.33 µM; AID 504462, 2011; hit rate 0.51% among 340,000; in the data active means inhibition above about 40%
Target sequence (Q9Y4P1 whole entry, looked up): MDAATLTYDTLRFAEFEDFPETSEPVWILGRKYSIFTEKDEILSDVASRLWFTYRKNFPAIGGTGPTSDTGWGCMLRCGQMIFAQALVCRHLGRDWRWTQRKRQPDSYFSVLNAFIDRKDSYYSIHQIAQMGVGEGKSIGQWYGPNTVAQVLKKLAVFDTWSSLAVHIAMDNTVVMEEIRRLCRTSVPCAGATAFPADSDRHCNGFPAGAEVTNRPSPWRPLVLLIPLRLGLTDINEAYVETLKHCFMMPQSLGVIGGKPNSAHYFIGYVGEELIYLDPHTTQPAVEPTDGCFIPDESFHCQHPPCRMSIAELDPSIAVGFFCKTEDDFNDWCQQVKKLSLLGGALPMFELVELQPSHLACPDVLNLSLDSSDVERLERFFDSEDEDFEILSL
Dynein cargo inh – inhibitors of GR-EGFP nuclear translocation, primary screen, dynein cargo transport inhibitor project, imaging, high-content, 3617.4 mouse cells; hit rate 0.47% among 220,000; AID 1381, 2008; test concentration mostly 20 µM; stimulated with dexamethasone, 1 µM; hits give low values; z-score, hits read low;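 active means plate z-score of nuclear minus cytoplasmic receptor signal below a set negative limit, without overly bright fluorescence or cell loss, cut at about -3.5 in these data, passing the limit was not always enough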;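 further: z-score of nuclear minus cytoplasmic ring GR-EGFP intensity difference per well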
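Buffer or medium: tet-free, stripped-serum medium; Also added: dexamethasone, 1.0 µM final; Technique: high-content fluorescence imaging after fixation; Times: 48 h induction, 1 h compound, 30 min dex at 37 °C; Read-out: per-cell GR-EGFP intensity, nucleus versus surrounding cytoplasmic ring, well-averaged.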
ATG4B conf – ATG4B protease inhibitors, retest, confirmation, biochemical, fluorescence, single concentration. shares compounds with ATG4B inh. ATG4B protease fluorescent substrate cleavage assay. inhibition, % at 8.33 µM. hit rate 92% among 320. AID 504757, 2011; in the data active means inhibition above about 39%
PLA2 counter – PLA2 enzyme inhibition, counter-screen for ATG4B inhibitor project, biochemical, single concentration, uHTS hits; shares compounds with ATG4B inh; purified PLA2, NBD-C6-HPC fluorescence, 45 min; inhibition, % at 8.33 µM; hit rate 66% among 1,600; in the data active means inhibition above about 50%
Target sequence (P04054 whole entry, looked up): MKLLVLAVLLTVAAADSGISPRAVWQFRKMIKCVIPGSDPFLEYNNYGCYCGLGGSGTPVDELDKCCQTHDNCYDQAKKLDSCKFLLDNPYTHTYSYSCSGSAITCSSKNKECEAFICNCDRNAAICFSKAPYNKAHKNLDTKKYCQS
Numbers without * were called inactive; x = no result shown. The list is not random: actives were taken first. Their share in the collection is about 2.9%.

SMILES | MEKK3 PB1 HTS | B2AR ag | MEKK2wt PB1 HTS | MEKK2mut PB1 HTS | ATG4B inh | Dynein cargo inh | PLA2 counter | others
CC(OC(=O)Nc1ccccc1)C(=O)OC1CCCCC1 (stereo not drawn) | x | -5 | x | x | 2 | x | x
O=C(O)c1cc(Br)ccc1NN=C1CCCCC1 | 105 | -9 | 123 | 30 | 50* | -0.19 | 40 | ATG4B conf=62*
N#C/C(=C/c1ccc(N2CCCCCC2)o1)c1cccc(F)c1 | 103 | -181 | 103 | 6 | 21 | -2.7 | x
Cc1ccccc1/C=N/Nc1ccnc2cc(Cl)ccc12 | 96 | 48* | 122 | 5 | 48* | -0.65 | 39 | ATG4B conf=65*
CCOC(=O)C1=CN(CC)CCC1=O | x | 0 | x | x | -1 | x | x
CCc1nc(N2CCN(C(=O)c3ccco3)CC2)c2c3c(sc2n1)CCCC3 | 106 | -6 | 107 | 1 | 78* | -1.2 | 86*
CC(=O)N1CC=C2C(C#N)=C(N)C(C#N)(C#N)C(CCc3ccccc3)C2C1 (stereo not drawn) | 103 | -5 | 105 | 2 | 30 | 1.1 | x
C#CCOCCOCCOCCNc1nc(N2CCN(C(=O)[C@H]([C@@H](C)CC)n3cc([C@@H](N)Cc4ccc(O)cc4)nn3)CC2)nc(N2CCN(C(=O)[C@H](Cc3cc4ccccc4[nH]3)n3cc([C@@H](N)CC(C)C)nn3)CC2)n1 | x | 2 | x | x | -5 | x | x
Cc1ccc(S(=O)(=O)Nc2ccc(C(=O)OCC(=O)N(CCC#N)c3ccccc3)cc2)cc1C | 99 | 9 | 96 | -1 | -13 | 1.1 | x
COC(=O)c1cc(=O)n(Cc2ccc(F)cc2)c(=NCc2ccc(F)cc2)s1 | 102 | 0 | 104 | 1 | 8 | -3 | x
O=C(CCC1CCCC1)Nc1ccccc1-c1ccccc1 | 102 | 4 | 102 | 0 | 45* | 0.52 | 50*
Fc1cccc(NC(=S)NCc2ccccc2Cl)c1 | 102 | -1 | 100 | 6 | 40* | -0.63 | 49
O=C(Nc1ccccc1-c1ccccc1)NC1CC2CCCC(C1)N2Cc1ccc(F)cc1 (stereo not drawn) | 101 | 7 | 120 | 3 | 72* | 0.29 | 66*
CN(CC(=O)Nc1ccc(F)c(F)c1F)C(=O)CC1CCCCC1 | x | -6 | x | x | -2 | x | x
Cc1ccc(SCCNC(=O)/C=C/c2ccccc2Cl)cc1 | 96 | -1 | 95 | -1 | 56* | -0.61 | 66*
Cc1nc(N/N=C/c2ccc(Br)cc2)cc(N2CCOCC2)n1 | 107 | -3 | 109 | 7 | -8 | x | x
CNS(=O)(=O)c1cc(-c2nnc(Nc3ccc(CC(N)=O)cc3)c3ccccc23)ccc1C | 100 | 2 | 101 | 6 | 91* | x | 91*
CCc1ccccc1NC(=S)NC1CC2CCCC(C1)N2Cc1cccs1 (stereo not drawn) | 101 | 7 | 101 | -2 | 48* | x | 48
Cc1ccc(C(=O)NC(=C(Cl)Cl)S(=O)(=O)c2ccccc2)cc1 | 99 | 8 | 98 | -1 | -10 | -3.2 | x
CCNc1nc(NCC)nc(Oc2ccc(C(=O)OC)cc2)n1 | 84 | -1 | 87 | -33 | -5 | 0.029 | x
Cc1cc(C)cc(C(=O)O/N=C(\N)c2ccc(Br)cc2)c1 | 100 | 12 | 98 | 2 | -4 | -0.84 | x
CCOc1ccc(Oc2ccc(Cl)cc2N)cc1 | 117 | -4 | 109 | 0 | -5 | -0.35 | x
Cc1ccccc1-c1nsc(SCC(=O)NCc2ccc3c(c2)OCO3)n1 | 113 | -11 | 98 | -1 | 41* | -0.3 | -5
O=C(NN1C(=O)/C(=C/C=C/c2ccco2)SC1=S)c1ccncc1 | 96 | 4 | 97 | -12 | 54* | -0.67 | -3 | ATG4B conf=65*
CCCCCCCNC(=O)C1(CC2CC(c3cccc(Br)c3)=NO2)CCN(C(=O)Cc2ccc(F)cc2)CC1 (stereo not drawn) | x | 4 | x | x | -5 | x | x
SMILES | MEKK3 PB1 HTS | B2AR ag | MEKK2wt PB1 HTS | MEKK2mut PB1 HTS | ATG4B inh | Dynein cargo inh | PLA2 counter | others
COC(=O)c1sc2nc(C)nc(SCC(=O)Nc3sccc3C(N)=O)c2c1C | x | 16 | x | x | -8 | x | x
CC(Nc1[nH]c(=O)n(C)c(=O)c1N=O)c1ccccc1 (stereo not drawn) | 63 | -6 | 74 | -12 | 1 | -0.35 | x
Cc1sc2nc(SCc3nnc(-c4cccs4)o3)n(C3CCCC3)c(=O)c2c1C | 108 | -1 | 96 | -1 | 44* | -0.31 | 66*
Cc1nc2ccccc2nc1OCc1ccccc1 | 91 | 2 | 101 | 2 | 11 | 0.3 | x
COCCNC(=O)Cc1cn(C)c2ccccc12 | 110 | 1 | 112 | 19 | -2 | -0.5 | x
COc1ccc(NC(=O)CSc2ncccc2C(=O)OC(C)C)cc1OC | 100 | -10 | 104 | 5 | 0 | -0.35 | x
COc1cc(C(=O)NNC(=O)CCOc2cccc(Br)c2)cc(OC)c1OC | x | -6 | x | x | -4 | x | x
Cn1c(=N)n(CC(=O)c2ccc(F)cc2)c2ccccc21 | 104 | -7 | 105 | 9 | -1 | x | x
Cc1cccc2c1N(CCOc1ccc(C(C)(C)C)cc1)C(=O)C2=O | 105 | 29 | 99 | 10 | 57* | 0.58 | 14 | ATG4B conf=52*
CCOc1ccc2c(c1)C(c1ccccc1)=NNC(c1ccccc1)=N2 | 109 | -6 | 101 | 3 | 75* | 1.4 | 72*
Cc1c(Cl)cccc1NC(=O)COC(=O)c1c2c(nc3ccccc13)CCN(Cc1ccccc1)C2 | 97 | 24 | 109 | 1 | 74* | -0.11 | 85*
